Eleven compounds from ChEMBL document CHEMBL1949589, “Hydrophilic pyrazine dyes as exogenous fluorescent tracer agents for real-time point-of-care measurement of glomerular filtration rate” (J Med Chem, 2011) can be followed below.

Data set [1] can be described thus: Plasma protein binding in rat at 20 uM after 1 hr by HPLC analysis. Particulars: read-out: PPB (converted); call rule not given here. It is filed as ADME, cell-free. The procedure, abridged: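 20 μM compound in rat plasma, 37 °C for 1 h. Free fraction separated by 30 kDa MWCO centrifugal ultrafiltration and quantified by HPLC with fluorescence detection against external calibration standards.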

A short description of data set [2]: Drug excretion in Sprague-Dawley rat urine after 6 hrs. It is filed as ADME. The procedure, abridged: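 Test agent (1 mL, 2 mM in PBS) given by tail vein to conscious restrained rats in metabolic cages, urine collected at 2, 4 and 6 h with cage washes; or to rats anesthetized with Inactin 100 mg/kg ip, tracheotomized, kept on 37 °C pad, with bladder urine drawn at 6 h. Urine level by HPLC with fluorescence detection against external standards; %ID from mass balance; mean ± SEM, n=3-6.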

Data set [3] can be described thus: Stability of the compound assessed as drug degradation by HPLC analysis. The class given is physicochemical.
Data set [4] can be described thus: Terminal half life in Sprague-Dawley rat plasma […]. The class given is ADME, organism-based. Particulars: read-out: beta t1/2. A digest of the protocol: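 Male Sprague Dawley rats (330-380 g), Inactin ip, tracheotomized, with femoral vein dosing and femoral artery sampling catheters. Dose was 1 mL of 2 mM agent; about 200 μL blood taken at 0-120 min (10 points). Plasma measured by HPLC with fluorescence detection against external standards. Terminal-phase half-life from two-compartment modeling; mean ± SEM, n=4-8.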

Another data set deals with Rattus norvegicus. Kind of data set: Plasma clearance in Sprague-Dawley rat in presence of 70 mg/kg probenecid administered 10 mins prior to compound treatment. Particulars: in vivo.
The species named for the next data set is Mus musculus. Kind of data set: Drug uptake in mouse bladder at 300 uL after 60 mins by real-time fluorescence analysis. Particulars: in vivo, 1 h.

Regarding `Nc1nc(C(=O)NCCO)c(N)nc1C(=O)NCCO`, the fraction unbound at 1 h, 20 µM in data set [1] is 0.88.

In the case of `Nc1nc(C(=O)NCC(O)CO)c(N)nc1C(=O)NCC(O)CO` (stereo not given), the urinary excretion (% of injected dose) at 6 h in data set [2] came to 61 % ID. Further, the fraction unbound at 1 h, 20 µM in data set [1] is 0.98.

As to `Nc1nc(C(=O)N[C@@H](CO)C(=O)O)c(N)nc1C(=O)N[C@@H](CO)C(=O)O`, in data set [3], the Stability entry was “Stable”. The half-life in data set [4] is 36 min. The same compound gave a urinary excretion (% of injected dose) at 6 h in data set [2] of 82 % ID. The fraction unbound at 1 h, 20 µM in data set [1] was 1. Also, the CL entry in the data set with Rattus norvegicus was “Not Active”.

`Nc1nc(C(=O)N[C@H](CC(=O)O)C(=O)O)c(N)nc1C(=O)N[C@H](CC(=O)O)C(=O)O` came in with a urinary excretion (% of injected dose) at 6 h in data set [2] of 61 % ID. For the same compound, the fraction unbound at 1 h, 20 µM in data set [1] is 1.

For `CCCNc1nc(C(=O)N[C@H](CO)C(=O)O)c(NCCC)nc1C(=O)N[C@H](CO)C(=O)O`, in data set [1], the fraction unbound at 1 h, 20 µM was 0.26.

As to `NC(=O)c1nc(NC[C@H](O)CO)c(C(N)=O)nc1NC[C@H](O)CO`, the urinary excretion (% of injected dose) at 6 h in data set [2] turned out to be 25 % ID. For the same compound, the fraction unbound at 1 h, 20 µM in data set [1] is 0.85.

On to `O=C(NCC(O)CO)c1nc(NC[C@H](O)CO)c(C(=O)NCC(O)CO)nc1NC[C@H](O)CO` (stereo not given in full), for which the Stability entry in data set [3] was “Stable”. Besides, the half-life in data set [4] worked out at 19 min. In data set [2], the urinary excretion (% of injected dose) at 6 h worked out at 88 % ID. In addition, the fraction unbound at 1 h, 20 µM in data set [1] was 0.94. Further, in the data set filed under Mus musculus, the Drug uptake entry is given as “Active”. Moreover, in the data set with Rattus norvegicus, the CL result was “Active”.

`O=C(NCC(O)CO)c1nc(NC[C@@H](O)CO)c(C(=O)NCC(O)CO)nc1NC[C@@H](O)CO` (stereo not given in full) had a urinary excretion (% of injected dose) at 6 h in data set [2] of 87 % ID. Further, the fraction unbound at 1 h, 20 µM in data set [1] was 0.96.

Take `O=C(N[C@H](CO)C(=O)O)c1nc(NC[C@H](O)CO)c(C(=O)N[C@H](CO)C(=O)O)nc1NC[C@H](O)CO`: the Stability entry in data set [3] is given as “Stable”. The half-life in data set [4] is 20 min. In data set [2], the urinary excretion (% of injected dose) at 6 h is 85 % ID. For the same compound, in data set [1], the fraction unbound at 1 h, 20 µM was 1. Also, the CL result in the data set on Rattus norvegicus is listed as “Active”.

As for `CNC(=O)c1c(I)c(NC(C)=O)c(I)c(C(=O)O)c1I` [IOTHALAMIC ACID], the half-life in data set [4] was 32 min. The urinary excretion (% of injected dose) at 6 h in data set [2] came to 80 % ID. Moreover, the fraction unbound at 1 h, 20 µM in data set [1] is 0.9. The CL entry in the data set on Rattus norvegicus is “Active”.

On to `Nc1nc(C(=O)N[C@H](CO)C(=O)O)c(N)nc1C(=O)N[C@H](CO)C(=O)O` [RELMAPIRAZIN], for which the Stability entry in data set [3] is given as “Stable”. In addition, the half-life in data set [4] amounted to 29 min. Also, the urinary excretion (% of injected dose) at 6 h in data set [2] stood at 90 % ID. In addition, in data set [1], the fraction unbound at 1 h, 20 µM was 1. Further, the CL result with Rattus norvegicus was “Active”.
